Assay [1] in a line: RPL19A-GFP modulators, yeast TOR pathway, confirmation, cell-based, S. cerevisiae, flow cytometry, cherry picks, mother/daughter gates (AID 2270;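 active = GFP response below 50% of the DMSO control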). To be noted: S. cerevisiae RPL19A-GFP strain, 3 h, at 10 µM, stronger effect = lower value, 100 = same GFP as DMSO wells. A general note: In flow cytometry, cells or beads pass a laser one at a time.
Assay [2] in a line: LAP4-GFP expression modulators in yeast, confirmation, cell-based, cherry picks, flow cytometry, mother/daughter gates (AID 2271;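 active = GFP response above 150% of the DMSO control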;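 also: ratio of sample to DMSO plate mean so 100% equals DMSO level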). To be noted: S. cerevisiae LAP4-GFP strain, 3 h, at 10 µM, stronger effect = higher value, 100 means same as DMSO control. A digest of the protocol: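 Material – Alexa Fluor 633-labelled Saccharomyces cerevisiae GFP-fusion strain, single-plex · Incubation – compound exposure 3 h at 30 °C, end-over-end rotation · Measured by – GFP by flow cytometry · Measure – median GFP fluorescence as percent of plate-mean DMSO wells · Control set – positive rapamycin (400 ng/mL), negative DMSO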

Assay [3] in a line: modulators of MEP2-GFP levels in yeast, confirmation, S. cerevisiae, flow cytometry GFP, cherry picks (AID 2272;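 active = GFP response above 150% of the DMSO control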;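 also: ratio of well signal to plate DMSO mean so 100% equals DMSO level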). To be noted: S. cerevisiae MEP2-GFP strain, 3 h, at 10 µM, stronger effect = higher value.
Assay [4] can be described thus: AGP1-GFP expression modulators, hit retest, confirmation, cell-based, flow cytometry, S. cerevisiae, cherry picks (AID 2273).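 Also: median GFP channel fluorescence over the whole cell population gate.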 To be noted: S. cerevisiae AGP1-GFP strain, 3 h, at 10 µM.
A short description of assay [5]: modulators of CIT2-GFP expression in yeast, confirmation, S. cerevisiae, GFP fusion, cherry picks, mother/daughter gates (AID 2274). To be noted: S. cerevisiae CIT2-GFP strain, flow cytometry, 3 h, at 10 µM, stronger effect = higher value.
The mark [6] stands for this setting: measured here: daughter cell gate.
[7] abbreviates: measured here: mother cell gate.
Where [8] appears, read: measured here: daughter cell gate response.
Where [9] appears, read: measured here: mother cell gate response.

Our source for the GFP response vs DMSO, GFP response relative to DMSO and GFP response, % of DMSO values is PubChem BioAssay.

Calls of active or inactive are those of the source.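 The calls were made as follows, unless noted: active = GFP response above 150% of the DMSO level; inconclusive = fewer than 70 events counted for a yeast strain; inactive = the rest.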

With `CCOc1ccc(S(=O)(=O)N2CCc3ccccc3C2)cc1`, the GFP response vs DMSO in assay [1] is 99.7% (inactive); in assay [1] (setting [6]), 97.8%; in assay [1] (setting [7]), 100%; in assay [3], 97.5% (inactive). The figures for the GFP response relative to DMSO in assay [2], in assay [2] (setting [8]) and in assay [2] (setting [9]) were 101% (inactive), 95% and 102%, respectively. In addition, the GFP response, % of DMSO is 96.2% (inactive) in assay [4], 92.1% (inactive) in assay [5], 92.7% in assay [5] (setting [6]) and 91% in assay [5] (setting [7]).
As to `CCN(CC)Cc1csc2ccc(Br)cc12`, the GFP response vs DMSO in assay [1] is 98.4% (inactive); in assay [1] (setting [6]) it was 97.8%; in assay [1] (setting [7]), 98.2%; in assay [3], 102% (inactive). Moreover, the results for the GFP response relative to DMSO in assay [2], in assay [2] (setting [8]) and in assay [2] (setting [9]) were 96.2% (inactive), 97.2% and 99.3%, respectively. Also, the GFP response, % of DMSO in assay [4] is 100% (inactive); in assay [5], 97.8% (inactive); in assay [5] (setting [6]), 96.5%; in assay [5] (setting [7]), 98.7%.
As to `Cc1ncc2c(n1)-c1cc(F)ccc1SC2`, the GFP response vs DMSO in assay [1] was 104% (inactive); in assay [1] (setting [6]), 105%; in assay [1] (setting [7]) it was 103%; in assay [3], 109% (inactive). The GFP response relative to DMSO in assay [2] was 87.6% (inactive); in assay [2] (setting [8]) it was 89.6%; in assay [2] (setting [9]), 85.5%. Moreover, the GFP response, % of DMSO in assay [4] was 94.5% (inactive); in assay [5] it was 113% (inactive); in assay [5] (setting [6]), 116%; in assay [5] (setting [7]), 109%.
As for `COc1ccc(Cl)cc1C(Nc1cccnc1)c1ccc2cccnc2c1O` (configuration not stated), the GFP response vs DMSO in assay [1] is 97% (inactive); in assay [1] (setting [6]), 98.8%; in assay [1] (setting [7]) it was 95.2%; in assay [3], 116% (inactive). Also, the GFP response relative to DMSO is 121% (inactive) in assay [2], 109% in assay [2] (setting [8]) and 127% in assay [2] (setting [9]). In addition, the GFP response, % of DMSO in assay [4] is 97.1% (inactive); in assay [5] it was 109% (inactive); in assay [5] (setting [6]) it was 115%; in assay [5] (setting [7]), 101%.
In the case of `O=C(COC(=O)c1cccs1)Nc1nc(-c2ccccc2)cs1`, the GFP response vs DMSO in assay [1] was 97% (inactive); in assay [1] (setting [6]) it was 95.6%; in assay [1] (setting [7]) it was 98.4%; in assay [3], 96.2% (inactive). The GFP response relative to DMSO is 99.2% (inactive) in assay [2], 99.2% in assay [2] (setting [8]) and 99.3% in assay [2] (setting [9]). The GFP response, % of DMSO in assay [4] is 99.1% (inactive); in assay [5], 99.7% (inactive); in assay [5] (setting [6]) it was 99.1%; in assay [5] (setting [7]), 96.1%.
For `Cc1ccccc1N1C(=O)CC(Sc2nnc(-c3ccccc3)o2)C1=O` (configuration not stated), the GFP response vs DMSO is 94.6% (inactive) in assay [1], 92.2% in assay [1] (setting [6]), 93.2% in assay [1] (setting [7]) and 103% (inactive) in assay [3]. For the same molecule, the results for the GFP response relative to DMSO in assay [2], in assay [2] (setting [8]) and in assay [2] (setting [9]) were 102% (inactive), 101% and 103%, respectively. Besides, the GFP response, % of DMSO in assay [4] was 102% (inactive); in assay [5], 97.3% (inactive); in assay [5] (setting [6]) it was 97.4%; in assay [5] (setting [7]), 96.8%.
`CCOC(=O)Cc1csc(NC(=O)COc2ccc(N(C)S(=O)(=O)c3cccs3)cc2)n1`: the GFP response vs DMSO was 95% (inactive) in assay [1], 94.9% in assay [1] (setting [6]), 92% in assay [1] (setting [7]) and 105% (inactive) in assay [3]. Further, the GFP response relative to DMSO in assay [2] is 102% (inactive); in assay [2] (setting [8]), 101%; in assay [2] (setting [9]) it was 98.3%. Moreover, the GFP response, % of DMSO was 96.6% (inactive) in assay [4], 95.5% (inactive) in assay [5], 97.2% in assay [5] (setting [6]) and 95% in assay [5] (setting [7]).
As to `Cc1cc(OCC(=O)Nc2ccc(S(=O)(=O)N3CCN(C)CC3)cc2)ccc1Br`, the GFP response vs DMSO is 98% (inactive) in assay [1], 98.7% in assay [1] (setting [6]), 97.3% in assay [1] (setting [7]) and 101% (inactive) in assay [3]. For the same molecule, the GFP response relative to DMSO was 97.7% (inactive) in assay [2], 99% in assay [2] (setting [8]) and 97.4% in assay [2] (setting [9]). Also, the GFP response, % of DMSO in assay [4] is 106% (inactive); in assay [5], 101% (inactive); in assay [5] (setting [6]), 101%; in assay [5] (setting [7]), 103%.
With `Cc1ccc(-c2csc(NC(=O)c3ccno3)n2)cc1`, the GFP response vs DMSO in assay [1] was 99% (inactive); in assay [1] (setting [6]), 98.4%; in assay [1] (setting [7]), 96.5%; in assay [3], 99% (inactive). The GFP response relative to DMSO is 103% (inactive) in assay [2], 99.1% in assay [2] (setting [8]) and 106% in assay [2] (setting [9]). Also, the GFP response, % of DMSO was 95.1% (inactive) in assay [4], 100% (inactive) in assay [5], 99.2% in assay [5] (setting [6]) and 99.3% in assay [5] (setting [7]).
As to `O=[N+]([O-])c1ccc(S(=O)(=O)c2cccc(C(F)(F)F)c2)nc1`, the GFP response vs DMSO in assay [1] was 81.9% (inactive); in assay [1] (setting [6]) it was 92.5%; in assay [1] (setting [7]), 75%; in assay [3] it was 157% (inactive). The figures for the GFP response relative to DMSO in assay [2], in assay [2] (setting [8]) and in assay [2] (setting [9]) were 240% (active), 180% and 221%, respectively. Also, the GFP response, % of DMSO was 122% (inactive) in assay [4], 128% (inactive) in assay [5], 149% in assay [5] (setting [6]) and 110% in assay [5] (setting [7]).
On to `Cc1ccc(NN2C(=O)C=C(c3ccc(Cl)cc3)C2=O)cc1`, for which the GFP response vs DMSO in assay [1] was 83.9% (inactive); in assay [1] (setting [6]) it was 87.1%; in assay [1] (setting [7]), 74.3%; in assay [3] it was 111% (inactive). Moreover, the GFP response relative to DMSO in assay [2] is 289% (active); in assay [2] (setting [8]), 117%; in assay [2] (setting [9]) it was 280%. The GFP response, % of DMSO is 91.3% (inactive) in assay [4], 96.9% (inactive) in assay [5], 91.7% in assay [5] (setting [6]) and 83.1% in assay [5] (setting [7]).
Regarding `COc1ccc(S(=O)(=O)N2Cc3ccccc3CC2C(=O)O)cc1OC` (configuration not stated), the GFP response vs DMSO in assay [1] was 97% (inactive); in assay [1] (setting [6]), 97%; in assay [1] (setting [7]), 97.1%; in assay [3], 104% (inactive). Besides, the results for the GFP response relative to DMSO in assay [2], in assay [2] (setting [8]) and in assay [2] (setting [9]) were 98.8% (inactive), 96.5% and 98.5%, respectively. For the same molecule, the GFP response, % of DMSO in assay [4] is 102% (inactive); in assay [5], 99.3% (inactive); in assay [5] (setting [6]) it was 100%; in assay [5] (setting [7]) it was 99.1%.
As for `O=C(O)CSC1CC(=O)N(c2ccc(Cl)c(Cl)c2)C1=O` (configuration not stated), the GFP response vs DMSO in assay [1] was 97.8% (inactive); in assay [1] (setting [6]), 97.8%; in assay [1] (setting [7]) it was 97.5%; in assay [3], 101% (inactive). The figures for the GFP response relative to DMSO in assay [2], in assay [2] (setting [8]) and in assay [2] (setting [9]) were 108% (inactive), 113% and 107%, respectively. Further, the GFP response, % of DMSO was 101% (inactive) in assay [4], 100% (inactive) in assay [5], 99.3% in assay [5] (setting [6]) and 100% in assay [5] (setting [7]).
Turning to `O=C(Sc1cccc2cccnc12)c1ccccc1Br`, the GFP response vs DMSO in assay [1] is 96.8% (inactive); in assay [1] (setting [6]) it was 92.3%; in assay [1] (setting [7]), 98.5%; in assay [3], 122% (inactive). The GFP response relative to DMSO in assay [2] is 151% (active); in assay [2] (setting [8]), 144%; in assay [2] (setting [9]), 153%. Moreover, the GFP response, % of DMSO in assay [4] is 95.8% (inactive); in assay [5], 114% (inactive); in assay [5] (setting [6]), 115%; in assay [5] (setting [7]), 112%.
Take `O=S(=O)(c1ccccc1)N1N=C(c2ccccc2)CC1c1ccccc1` (configuration not stated): the GFP response vs DMSO was 105% (inactive) in assay [1], 105% in assay [1] (setting [6]), 103% in assay [1] (setting [7]) and 112% (inactive) in assay [3]. Also, the GFP response relative to DMSO in assay [2] was 97% (inactive); in assay [2] (setting [8]), 97.5%; in assay [2] (setting [9]), 97.3%. The GFP response, % of DMSO was 99.4% (inactive) in assay [4], 106% (inactive) in assay [5], 108% in assay [5] (setting [6]) and 104% in assay [5] (setting [7]).
For `N#C/C(=C\c1ccccn1)c1nc2ccccc2s1`, the GFP response vs DMSO in assay [1] is 170% (inactive); in assay [1] (setting [6]), 158%; in assay [1] (setting [7]), 172%; in assay [3] it was 1020% (active). For the same molecule, the GFP response relative to DMSO is 584% (active) in assay [2], 464% in assay [2] (setting [8]) and 589% in assay [2] (setting [9]). Also, the GFP response, % of DMSO was 205% (active) in assay [4], 506% (active) in assay [5], 433% in assay [5] (setting [6]) and 496% in assay [5] (setting [7]).
On to `O=C(c1ccc(Cl)cc1)N1CCN(c2cccc3[nH]ccc23)CC1`, for which the GFP response vs DMSO in assay [1] was 94.6% (inactive); in assay [1] (setting [6]), 94.1%; in assay [1] (setting [7]), 93.1%; in assay [3], 105% (inactive). Further, the GFP response relative to DMSO in assay [2] was 108% (inactive); in assay [2] (setting [8]) it was 107%; in assay [2] (setting [9]) it was 105%. Further, the GFP response, % of DMSO in assay [4] is 91.9% (inactive); in assay [5], 96.9% (inactive); in assay [5] (setting [6]), 99.1%; in assay [5] (setting [7]), 95%.
